Three compounds from article PMC12486158 (Analytical biochemistry, 2025) can be followed below.

Each structure is given as a SMILES string.

What all share (type): biochemical
Assay [1] deals with T1, Homo sapiens SAMHD1 (Homo sapiens, UniProt Q9Y3Z3). In words: Tight-binding inhibition of SAMHD1. Particulars: read-out: Ki (Morrison equation, tight-binding); 100 nM SAMHD1, 500 μM dTTP (5×KM), eq. 4 & 5.
Assay [2] addresses T1, Homo sapiens SAMHD1. In words: Lineweaver-Burk plot and mechanism of inhibition of SAMHD1. The procedure, abridged:
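Same GTP/dATP pre-activation and coupled MESG/PNP/Ppx1/PPase system. Final: 100 nM SAMHD1, 10 μM GTP, 500 nM dATP, 5 mM MgCl2. Reactions started with inhibitor (up to 4 μM) premixed into dTTP stocks of 0.625–10 mM. A360 followed for 20 min. Initial rates shown as a double-reciprocal plot and globally fitted to a competitive-inhibition equation for Kis. Mean ± SD of three independent experiments.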

The target in assay [3] is T1, Homo sapiens SAMHD1. In words: Steady-state kinetics of activated SAMHD1 with dTTP. Particulars: read-out: KM of dTTP; 100 nM SAMHD1 activated with GTP and dATP, dTTP 8.4-500 μM. The procedure, abridged:
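Recombinant SAMHD1 (HisTrap, then size-exclusion purified) pre-activated stepwise with GTP then dATP, diluted, and mixed with MESG/PNP/Ppx1/PPase coupling cocktail. Final: 100 nM enzyme, 10 μM GTP, 500 nM dATP, 500 μM MESG, […], 10 nM Ppx1 and PPase. Buffer: HEPES pH 8.0, NaCl, MgCl2, TCEP, glycerol. dTTP 8.4–500 μM. A360 over 20 min. Rates corrected for 3 Pi/dTTP. Michaelis-Menten fit. Three independent experiments.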

T1 sequence (Q9Y3Z3 114-626): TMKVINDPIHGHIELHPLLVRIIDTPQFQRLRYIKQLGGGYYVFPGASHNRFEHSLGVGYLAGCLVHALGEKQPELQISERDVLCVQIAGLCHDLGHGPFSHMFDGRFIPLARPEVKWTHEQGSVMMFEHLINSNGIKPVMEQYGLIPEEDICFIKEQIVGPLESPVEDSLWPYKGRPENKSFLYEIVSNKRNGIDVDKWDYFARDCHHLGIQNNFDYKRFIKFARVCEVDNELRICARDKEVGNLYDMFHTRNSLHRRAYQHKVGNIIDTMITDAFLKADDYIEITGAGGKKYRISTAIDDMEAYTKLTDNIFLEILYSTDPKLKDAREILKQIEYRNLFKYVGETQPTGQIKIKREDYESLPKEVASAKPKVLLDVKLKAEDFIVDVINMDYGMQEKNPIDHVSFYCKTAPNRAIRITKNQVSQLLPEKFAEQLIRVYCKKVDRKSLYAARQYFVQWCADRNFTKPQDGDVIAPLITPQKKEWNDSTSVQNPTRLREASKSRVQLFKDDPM

For orientation: Ki means the equilibrium dissociation constant of an inhibitor or competing ligand from its target. Take `Nc1nc2c(ncn2[C@H]2C[C@H](O)[C@@H](COP(=O)(O)NP(=O)(O)OP(=O)(O)O)O2)c(=O)[nH]1` [dGPNPP, 2'-Deoxyguanosine-5'-[(α,β)-imido]triphosphate]: the Ki in assay [1] stood at 25 ± 7 nM. In addition, the Mode of inhibition result in assay [2] (double-reciprocal Lineweaver-Burk plot, varied dTTP) is recorded as “competitive inhibition”. Moreover, the “Kis (global inhibition constant, competitive fit)” value in assay [2] (varied dTTP and dGPNPP (up to 4 μM), global fit) came out at 53 ± 7.0 nM.
As usually defined, the Km is the concentration of substrate that gives half-maximal velocity. `Cc1cn([C@H]2C[C@H](O)[C@@H](COP(=O)(O)OP(=O)(O)OP(=O)(O)O)O2)c(=O)[nH]c1=O` [dTTP, 2’-Deoxythymidine-5’-triphosphate]: the Km in assay [3] came out at 102 ± 9.4 µM.
On to `Nc1ccn([C@H]2C[C@H](O)[C@@H](COP(=O)(O)NP(=O)(O)OP(=O)(O)O)O2)c(=O)n1` [dCPNPP, 2'-Deoxycytidine-5'-[(α,β)-imido]triphosphate], for which the Ki in assay [1] turned out to be 67 ± 8 nM.
